Screening data: PubChem, several laboratories
Rows were chosen to be rich in hits. Some 1.9% of all compounds tested hit in one or more screens of this group.
DNA FID counter: fluorescent intercalator displacement, NS3 helicase counter-screen. DNA fluorescent intercalator displacement, fluorescence. hit rate 0.17% among 290,000. AID 1845. inhibition, % at 7.9 µM; in the data active = inhibition above about 37%;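 note: higher means more ethidium bromide displaced from hairpin DNA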
NS3 helicase inh: inhibitors of Hepatitis C virus NS3 helicase; NS3 helicase DNA unwinding, Cy5 molecular beacon fluorescence; inhibition, % at 10.9 µM; hit rate 0.56% among 290,000;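 active = inhibition above the mean of all tested compounds plus 3 SD, set per campaign, cut at about 35% in these data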
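System: NS3 helicase fragment of HCV / Schedule: 1 h at 25 °C / Control set: DMSO alone as 0% and 110 µM thioflavine S as 100% / Reagent: Cy5/quencher beacon DNA duplex and ATP to start / Technique: Cy5 fluorescence / Replication: singlicate / Evaluation: % inhibition of end-to-start signal ratio versus controls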
GPR7 antag: blocks human GPR7 receptor signaling; P48145; AID 1861; GPR7-expressing cells, fluorescence antagonist assay; hit rate 1.1% among 290,000; inhibition, % at 4.4 µM; in the data active = inhibition above about 16%, passing the limit was not always enough;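 note: cells stimulated with the agonist NPW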
Target sequence (P48145 whole entry, looked up): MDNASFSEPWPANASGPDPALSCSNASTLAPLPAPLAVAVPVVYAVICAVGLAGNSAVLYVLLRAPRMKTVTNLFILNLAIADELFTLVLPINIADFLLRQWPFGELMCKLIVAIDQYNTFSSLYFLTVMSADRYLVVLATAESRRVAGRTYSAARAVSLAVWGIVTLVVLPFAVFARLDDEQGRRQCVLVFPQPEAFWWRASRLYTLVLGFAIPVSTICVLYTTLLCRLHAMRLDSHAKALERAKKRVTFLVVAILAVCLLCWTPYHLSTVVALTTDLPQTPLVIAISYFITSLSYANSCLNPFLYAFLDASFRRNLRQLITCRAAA
HCV core dimer: blocks dimerization of HCV core protein. TR-FRET GST/Flag-core106 dimerization, 1536-well. hit rate 0.33% among 300,000. inhibition, % at 5 µM;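 active = inhibition above the mean of all tested compounds plus 3 SD, set per screening campaign, cut at about 45% in these data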
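System: GST/Flag-tagged HCV core106 proteins. Incubation: compound-protein-antibody incubation 4 h at 22.5 °C. Technique: HTRF with 340 nm excitation, 617/671 nm emission. Medium: KF-containing HEPES buffer, pH 7.45, DTT, CHAPS, BSA. Read-out: inhibition (%) from 671 over 617 nm ratio. Also added: Eu(K)-anti-GST 90 ng/mL plus XL665-anti-Flag 1 µg/mL.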
p-CIP stab down: compounds decreasing mouse p/CIP protein stability | F442A p/CIP-EGFP cells, EGFP fluorescence, 16 h | hit rate 0.01% among 290,000 | decrease of EGFP signal, % at 10 µM | Q05BA5;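 active = EGFP signal decrease of at least 30% at 10 µM or well 3 SD below plate mean, unless failing retest; inactive = the rest, including hits failing retest or dose response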
GPR7 antag cf: confirmation of human GPR7 antagonists. shares compounds with GPR7 antag. GPR7-expressing cells, calcium fluorescence antagonist mode. inhibition, % at 4.4 µM. hit rate 52% among 2,400; in the data active = inhibition above about 24%;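 note: stimulated with the GPR7 agonist NPW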
MCHR1 antag: antagonizes human MCHR1, a GPR7 antagonist counter-screen. AID 2148. shares compounds with GPR7 antag. hit rate 62% among 2,400. MCHR1-expressing cells, fluorescence antagonist assay. inhibition, % at 4.4 µM; in the data active = inhibition above about 22%
A number is an active result; – = inactive; · = no result shown.

SMILES	DNA FID counter	NS3 helicase inh	GPR7 antag	HCV core dimer	p-CIP stab down	GPR7 antag cf	MCHR1 antag
CCOC(=O)c1sc2nc(-c3ccco3)c3c(c2c1N)CC(C)(C)OC3	·	·	·	–	–	·	·
N#Cc1sc2nc(C3CC3)cc(-c3ccccc3)c2c1N	–	–	–	–	–	·	·
O=C(NC1CCCCC1)C(c1ccccc1F)N(Cc1ccco1)C(=O)Cn1nnc2ccccc21 (configuration not stated)	–	–	29	–	–	43	31
CCS(=O)(=O)c1ncc(Cl)c(C(=O)Nc2ccc(S(=O)(=O)N3CCCC(C)C3)cc2)n1 (configuration not stated)	–	–	59	–	–	86	97
CCC(C)(C)c1ccc(OCCCC[n+]2cccc(C)c2)c(C(C)(C)CC)c1	–	–	21	·	–	78	90
CN1/C(=C\C(=O)COC(=O)Cn2nnc(-c3ccccc3)n2)C(C)(C)c2ccccc21	–	–	25.9	–	–	–	38.2
CS(=O)(=O)N(CC(=O)N1CCN(Cc2ccc3c(c2)OCO3)CC1)Cc1ccc(Cl)cc1	–	–	25	–	–	38	56
O=S(=O)(NCc1cn2ccccc2n1)c1cccs1	–	–	–	–	–	·	·
Cc1noc(/C=C/N(C)C)c1S(=O)(=O)N1CCCC(C(=O)N2CCCCC2)C1 (configuration not stated)	–	–	27	–	–	–	–
CNC(=O)C1C2C=CC3(O2)C1C(=O)N(C1CC1)C3C(=O)NCc1ccc(OC)cc1 (configuration not stated)	–	–	25	–	–	–	–
CCOc1cc(CNCCO)cc(Br)c1OCc1ccc(Cl)cc1Cl	–	–	42	–	–	68	77
CCCCOc1cccc(C(=O)Nc2ccc(S(=O)(=O)Nc3nnc(CC)s3)cc2)c1	–	–	–	–	–	·	·
CCC(=O)C1CCCN(C(=O)c2ccc(OC3CCN(C(=O)CCOC)CC3)cc2)C1 (configuration not stated)	–	–	–	–	–	·	·
COc1ccc(NC(=O)Nc2cccc([N+](=O)[O-])c2)cc1Cl	–	–	35	–	–	38	59
CCCCCNCC(=O)Nc1cccc(C(=O)Nc2cccc(C(F)(F)F)c2)c1	–	–	25	–	–	50	81
Cc1cc(C)nc(/N=C(\N)Nc2ccc(OCc3ccccc3)cc2)n1	–	–	101	–	–	99	107
Cc1noc(/C=C/c2cccs2)c1S(=O)(=O)N1CCC(C(=O)NCCCN2CCCC(C)C2)CC1 (configuration not stated)	–	–	–	–	–	·	·
CC(=O)c1c(C)[nH]c(C(=O)Nc2cccc(C(F)(F)F)c2)c1C	–	–	33	–	–	–	59
O=C(CN(Cc1ccccc1F)C(=O)c1csnn1)NCc1ccc2c(c1)OCO2	–	–	–	–	–	·	·
Cc1nn(C)c(C)c1Nc1ccc(N2C(=O)C3C4C=CC(C4)C3C2=O)cc1[N+](=O)[O-] (configuration not stated)	–	–	26	–	–	–	–
CCOc1cc(/C=C2/COc3ccccc3C2=O)ccc1OCC(=O)N(C)C	–	–	23.6	·	–	–	21.4
OC1(c2ccccc2)CCN(Cc2ccccc2)C2CCCCC21 (configuration not stated)	–	–	33.8	–	–	–	–
CCOC(=O)C1(Cc2ccccc2C(F)(F)F)CCN(CC(O)CO)CC1 (configuration not stated)	–	–	–	–	–	·	·
Cc1cc(C)nc(SCC(N)=O)n1	–	–	–	–	–	·	·
O=C(c1ccc(S(=O)(=O)N2CCCCC2)cc1)N1CCN(CCN2C(=O)c3cccc4cccc(c34)C2=O)CC1	–	–	–	–	–	·	·
SMILES	DNA FID counter	NS3 helicase inh	GPR7 antag	HCV core dimer	p-CIP stab down	GPR7 antag cf	MCHR1 antag
Cc1nnc(SCC(=O)NC2CCCCC2)[nH]c1=O	–	–	–	–	–	·	·
COc1ccc(OCC(O)CNC(=O)Nc2ccccc2)cc1 (configuration not stated)	–	–	–	–	–	·	·
COc1cc(NC(=O)CN2CCN(c3ccccc3F)CC2)c(C)cc1[N+](=O)[O-]	–	–	22	–	–	–	–
O=C(NCCCC(=O)N1CCCCC1)c1ccc(Cl)cc1	–	–	–	·	–	·	·
CC(CC(=O)Nc1ccc(S(=O)(=O)N2CCOCC2)cc1)c1ccccc1 (configuration not stated)	–	–	–	–	–	·	·
CCOCCCn1c(=N)c(S(=O)(=O)c2ccc(C)cc2)cc2c(=O)n3cc(C)ccc3nc21	–	–	–	–	–	·	·
NC(=O)c1cnn2c(-c3ccc(Cl)cc3Cl)ccnc12	–	–	–	–	–	·	·
CCOC(=O)C1CCN(S(=O)(=O)c2c(Cl)ccc3nonc23)CC1	–	–	44	–	–	56	46
COC(C(=O)Nc1ccc(S(=O)(=O)Nc2ccc(F)cc2)cc1)c1ccccc1 (configuration not stated)	–	–	22	–	–	51	39
O=C(NC1CCCCC1)C(c1cccs1)N(Cc1cccs1)C(=O)c1ccco1 (configuration not stated)	–	–	25	–	–	–	27
Cc1cc(C)c(NC(=S)N(CCCN2CCOCC2)Cc2cccnc2)c(C)c1	–	–	–	–	–	·	·
Fc1ccc(C2CCNCC2COc2ccc3c(c2)OCO3)cc1 (configuration not stated)	–	–	28	–	–	36	28
COc1ccc(NC(=O)COC(=O)c2c3c(nc4ccccc24)CCCC3)cc1Cl	–	–	32	–	–	35	73
COc1ccc(-n2c(-c3ccccc3)nnc2-c2ccc(Cl)cc2)cc1	–	–	–	–	–	·	·
COc1ccc(/C(O)=C2/C(=O)C(=O)N(c3ccccn3)C2c2ccc(OC)cc2)cc1 (configuration not stated)	–	–	–	·	–	·	·
Cc1noc(C)c1S(=O)(=O)N(CC(=O)NC1CCC(C)CC1)c1ccc(C(C)C)cc1 (configuration not stated)	–	–	–	–	–	·	·
COc1ccc(/C=C2\Oc3cc(OCC(=O)N4CC(O)C[C@H]4C(=O)O)ccc3C2=O)cc1OC (some centres not stated)	–	–	–	–	–	·	·
CCCN(CCC)CCCNC(=S)Nc1ccc2nc(N3CCN(CC)CC3)cc(C)c2c1	–	–	–	–	–	·	·
COC(=O)C(=CC(=CN(C)C)C=C(C(=O)OC)C(=O)OC)C(=O)OC	–	–	–	–	–	·	·
Cc1cc([N+](=O)[O-])cc(C)c1OCC(=O)N/N=C/c1ccc(OC(=O)c2ccccc2)cc1	–	–	·	–	–	·	–
O=c1oc(-c2ccccc2[N+](=O)[O-])nc2ccccc12	–	–	–	–	–	·	·
O=C(CC1C(=O)NCCN1Cc1cccc(C(F)(F)F)c1)NCCc1cnccn1 (configuration not stated)	–	–	–	–	–	·	·
COc1ccc(OC)c(/C=C2\SC(=S)N(NS(=O)(=O)c3ccccc3)C2=O)c1	–	–	–	–	–	·	·
Cc1ccc(C(=O)N2CCCc3ccccc32)c(F)c1F	–	–	–	–	–	·	·
CC1CCN(C(=O)Cn2nnc(-c3ccc([N+](=O)[O-])cc3)n2)CC1	–	–	–	–	–	·	·
Clc1ccc(CSCCc2ccncc2)cc1	–	–	23	–	–	–	26
COc1cccc(-c2cc3nc(-c4ccccc4)cc(=O)n3[nH]2)c1	–	–	36	–	–	24	37
O=C(Nc1cccnc1)c1ccc(COc2ccccc2Br)o1	–	–	69	–	–	33	54
CCOC(=O)C1CCN(S(=O)(=O)c2cccc3nonc23)CC1	–	–	–	–	–	·	·
